Measurements pooled from the literature.
Compare with care: the assays were run in different laboratories.
Medium: Caco-2

| SMILES | concentration | time | Papp B→A |
| --- | --- | --- | --- |
| Oc1cc(O)c2c(c1)O[C@H](c1ccc(O)c(O)c1)[C@H](O)C2 | 100 µg/mL | 2 h | 0.55 ×10⁻⁶ cm/s |
| CC(C)NCC(O)COc1cccc2ccccc12 (centres unmarked) | 10 µM | 2 h | 20 ×10⁻⁶ cm/s |
| CCCCCOC(=O)Nc1nc(=O)n([C@@H]2O[C@H](C)[C@@H](O)[C@H]2O)cc1F |  | 4 h | 14.3 ×10⁻⁶ cm/s |
| C[C@H]1O[C@@H](O[C@H]2[C@@H](O)C[C@H](O[C@H]3[C@@H](O)C[C@H](O[C@H]4CC[C@@]5(C)[C@H](CC[C@@H]6[C@@H]5C[C@@H](O)[C@]5(C)[C@@H](C7=CC(=O)OC7)CC[C@]65O)C4)O[C@@H]3C)O[C@@H]2C)C[C@H](O)[C@@H]1O | 5 µM | 2 h | 17.9 ×10⁻⁶ cm/s |
| N#Cc1ccc(C[C@H](Nc2nnc(-c3ccc(F)cc3)o2)C(=O)N2CCc3ccccc32)cc1 | 100 µM | 2 h | 237 ×10⁻⁶ cm/s |
| O=c1c(-c2ccc(O)cc2)coc2cc(O)ccc12 | 100 µg/mL | 2 h | 4.98 ×10⁻⁶ cm/s |
| CC(C)c1nc(N(C)S(C)(=O)=O)nc(-c2ccc(F)cc2)c1/C=C/[C@@H](O)C[C@@H](O)CC(=O)O | 5 µM | 2 h | 14.6 ×10⁻⁶ cm/s |
| C=CC(=O)NC1CCN(c2ncc3ncnc(Nc4ccc(Oc5ccc6c(c5)ncn6C)c(C)c4)c3n2)CC1 |  |  | ~9 ×10⁻⁶ cm/s |
| COc1ccc(-c2coc3cc(O)cc(O)c3c2=O)cc1 | 100 µg/mL | 2 h | 21.2 ×10⁻⁶ cm/s |
| Cc1cc(C)c(CNC(=O)c2cc(Cl)c3c(c2C)O[C@@](C)([C@H]2CC[C@H](N(C)C)CC2)O3)c(=O)[nH]1 | 100 µM |  | 16.3 ×10⁻⁶ cm/s |
| N#Cc1ccc(C[C@H](Nc2nnc(-c3ccc(F)cc3)s2)C(=O)N2CCc3ccccc32)cc1 | 100 µM | 2 h | 314 ×10⁻⁶ cm/s |
| COc1cc(NC(=O)Cn2cc(Cl)c3cc(F)c(-c4cnn(C)c4)cc32)cc(OC)c1OC |  |  | 1.51 ×10⁻⁶ cm/s |
| C[C@@H]1O[C@@H](OC[C@H]2O[C@@H](Oc3c(-c4ccc(OCCO)c(OCCO)c4)oc4cc(OCCO)cc(O)c4c3=O)[C@H](O)[C@@H](O)[C@@H]2O)[C@H](O)[C@H](O)[C@H]1O | 100 µg/mL | 2 h | 2.67 ×10⁻⁶ cm/s |
| N#Cc1ccc(C[C@H](NC(=O)Nc2ccc(F)cc2)C(=O)N2CCc3ccccc32)cc1 | 100 µM | 2 h | 218 ×10⁻⁶ cm/s |
